molecular target: Bromodomain-containing protein 4 (Homo sapiens, UniProt O60885); assay: Inhibition of recombinant human His-tagged BRD4 bromodomain 1/2 (2 to 1362 residues) expressed in […] insect cells using biotinylated H4(1 to 21)K5/8/12/16Ac peptide as substrate preincubated for 30 mins followed by substrate addition and measured after 30 mins by Alpha screen assay; conditions: not given

Row | IC50 [µM] | SMILES
1 | 1.79 | N#Cc1cccc(S(=O)(=O)Nc2ccc3[nH]c(=O)c4ccccc4c3c2)c1
2 | 6.74 | O=c1[nH]c2ccc(NS(=O)(=O)c3cccs3)cc2c2ccccc12
3 | 0.79 | O=c1[nH]c2ccc(NS(=O)(=O)c3cccc(Cl)c3)cc2c2ccccc12
4 | 1.32 | COc1ccc(S(=O)(=O)Nc2ccc3[nH]c(=O)c4ccccc4c3c2)cc1
5 | 5.17 | O=c1[nH]c2ccc(NS(=O)(=O)Cc3ccccc3)cc2c2ccccc12
6 | 1.64 | O=c1[nH]c2ccc(NS(=O)(=O)c3ccccc3)cc2c2ccccc12
7 | 1.25 | O=c1[nH]c2ccc(NS(=O)(=O)c3ccccc3Cl)cc2c2ccccc12
8 | 0.85 | O=c1[nH]c2ccc(NS(=O)(=O)c3ccc(Cl)cc3)cc2c2ccccc12
9 | 0.48 | COc1ccccc1S(=O)(=O)Nc1ccc2[nH]c(=O)c3ccccc3c2c1

Continued, molecule first:

Row | SMILES | IC50 [µM]
10 | CC(C)(C)c1ccc(S(=O)(=O)Nc2ccc3[nH]c(=O)c4ccccc4c3c2)cc1 | 1.13
11 | O=c1[nH]c2ccc(NS(=O)(=O)C3CCCCC3)cc2c2ccccc12 | 5.92
12 | O=c1[nH]c2ccc(NS(=O)(=O)c3ccc4c(c3)CCO4)cc2c2ccccc12 | 13.1
13 | O=C(Nc1ccc2[nH]c(=O)c3ccccc3c2c1)c1ccccc1 | 18.6
14 | CCCS(=O)(=O)Nc1ccc2[nH]c(=O)c3ccccc3c2c1 | 6.71
15 | O=C(Nc1ccccc1)Nc1ccc2[nH]c(=O)c3ccccc3c2c1 | 9.93
16 | CCCCS(=O)(=O)Nc1ccc2[nH]c(=O)c3ccccc3c2c1 | 5.54
17 | O=C(Nc1ccc2[nH]c(=O)c3ccccc3c2c1)Oc1ccccc1 | 6.02
18 | O=c1[nH]c2ccc(NS(=O)(=O)C3CCCC3)cc2c2ccccc12 | 6.17
19 | COc1cc(Cl)ccc1S(=O)(=O)Nc1ccc2oc(=O)ccc2c1 | 0.93
20 | O=c1[nH]c2ccc(NS(=O)(=O)c3ccc4ccccc4c3)cc2c2ccccc12 | 7.23

test system: A549; assay: Antiproliferative activity against human A549 cells incubated for 48 hrs by MTT assay; type: functional, cell-based; conditions: A549, 48 h
Summary of the method: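 Cells kept in DMEM or RPMI 1640 with 10% FBS at 37 °C, 5% CO2. MTT added for 4 h at 37 °C, formazan dissolved in DMSO, OD read at 570 nm. Survival % taken relative to blank and control wells. Triplicate runs; IC50 from curve fit.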

Row | IC50 [µM] | SMILES
21 | 4.63 | COc1cc(Cl)ccc1S(=O)(=O)Nc1ccc2oc(=O)ccc2c1
